# Square brackets hold non-standard residues; d marks the D form. Peptide text beside a SMILES is read from it. * marks the point of attachment. X1 = C=CCOC(=O)[C@]12CC[C@@H](C(=C)C)[C@@H]1[C@H]1CC[C@@H]3[C@@]4(C)CC[C@H](OC(=O)CCc5cn(CC(=O)*)nn5)C(C)(C)[C@@H]4CC[C@@]3(C)[C@]1(C)CC2; X9 = C=CCOC(=O)[C@]12CC[C@@H](C)[C@H](C)[C@H]1C1=CC[C@@H]3[C@@]4(C)CC[C@H](OC(=O)CCc5cn(CC(=O)*)nn5)C(C)(C)[C@@H]4CC[C@@]3(C)[C@]1(C)CC2; X5 = C=C(C)[C@@H]1CC[C@]2(C(=O)OCc3cn(CC(=O)*)nn3)CC[C@]3(C)[C@H](CC[C@@H]4[C@@]5(C)CC[C@H](OC(C)=O)C(C)(C)[C@@H]5CC[C@]43C)[C@@H]12; X4 = C=C(C)[C@@H]1CC[C@]2(C(=O)OCc3cn(CC(=O)*)nn3)CC[C@]3(C)[C@H](CC[C@@H]4[C@@]5(C)CC[C@H](O)C(C)(C)[C@@H]5CC[C@]43C)[C@@H]12; X7 = C[C@H]1[C@H](C)CC[C@]2(C(=O)OCc3cn(CC(=O)*)nn3)CC[C@]3(C)C(=CC[C@@H]4[C@@]5(C)CC[C@H](O)C(C)(C)[C@@H]5CC[C@]43C)[C@H]12; X10 = CC1(C)CC[C@]2(C(=O)OCc3cn(CC(=O)*)nn3)CC[C@]3(C)C(=CC[C@@H]4[C@@]5(C)CC[C@H](O)C(C)(C)[C@@H]5CC[C@]43C)[C@@H]2C1; βAla = NCCC(=O)O
# Tests used:
# [1] = test system: Human immunodeficiency virus 1; test: Antiviral activity against HIV1 3B infected in human MT2 cells assessed as inhibition of viral p24 antigen production by ELISA; assay type: functional, organism-based; settings: Human immunodeficiency virus 1, 3B
# Summary of the method: (§1)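 MT-2 cells (1 × 10⁴) infected with 100 TCID₅₀ virus with or without peptides at graded concentrations. Culture supernatants collected on day 4 postinfection; p24 antigen quantified by ELISA. Percent inhibition and EC₅₀ calculated; tested in triplicate, mean ± standard deviation.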
# [2] = Cytotoxicity against human MT2 cells after 4 days by XTT assay; assay type: cell-based
# Summary of the method: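 MT-2 cells (5 × 10⁵/mL) mixed with equal volumes of graded conjugate concentrations and held at 37 °C for 4 days. XTT (1 mg/mL) with 0.02 μM phenazine methosulfate added for 4 h, then A450 read. CC50 calculated from the dose–response.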
# [3] = test system: Human immunodeficiency virus 1; test: Antiviral activity against HIV1 BaL infected in human […] cells assessed as inhibition of viral replication; assay type: functional, organism-based; settings: Human immunodeficiency virus 1, BaL; summary of the method: as §1
# [4] = Selectivity index, ratio of CC50 for human MT2 cells to EC50 for HIV1 3B infected in human MT2 cells; assay type: toxicity, cell-based; settings: read-out: Ratio CC50/EC50
compound,measurement,setting,value
CC[C@H](C)[C@H](NC(=O)[C@H](CC(C)C)NC(=O)[C@H](CO)NC(=O)[C@H](Cc1cnc[nH]1)NC(=O)[C@@H](NC(=O)[C@H](CC(C)C)NC(=O)[C@H](CO)NC(=O)[C@@H](NC(=O)[C@H](Cc1ccc(O)cc1)NC(=O)[C@H](CC(N)=O)NC(=O)[C@H](CC(N)=O)NC(=O)CCNC(=O)Cn1cc(COC(=O)[C@]23CCC(C)(C)C[C@H]2C2=CC[C@@H]4[C@@]5(C)CC[C@H](O)C(C)(C)[C@@H]5CC[C@@]4(C)[C@]2(C)CC3)nn1)[C@@H](C)O)[C@@H](C)CC)C(=O)N[C@@H](CCC(=O)O)C(=O)N[C@@H](CCC(=O)O)C(=O)N[C@@H](CO)C(=O)N[C@@H](CCC(N)=O)C(=O)N[C@@H](CC(N)=O)C(=O)N[C@@H](CCC(N)=O)C(=O)N[C@@H](CCC(N)=O)C(=O)N[C@@H](CCC(=O)O)C(=O)N[C@@H](CCCCN)C(=O)N[C@@H](CC(N)=O)C(=O)N[C@@H](CCC(=O)O)C(=O)N[C@@H](CCC(N)=O)C(=O)N[C@@H](CCC(=O)O)C(=O)N[C@@H](CC(C)C)C(=O)N[C@@H](CC(C)C)C(N)=O ({X10-βAla}-NNYTSLIHSLIEESQNQQEKNEQELL-NH2),EC50,[1],369 nM
same,CC50 at 96 h,[2],> 25000 nM
same,EC50,[3],498 nM
same,selectivity ratio,[4],> 68
C=C(C)[C@@H]1CC[C@]2(C(=O)OCc3cn(CC(=O)NCCC(=O)N[C@@H](CC(N)=O)C(=O)N[C@@H](CC(N)=O)C(=O)N[C@@H](Cc4ccc(O)cc4)C(=O)N[C@H](C(=O)N[C@@H](CO)C(=O)N[C@@H](CC(C)C)C(=O)N[C@H](C(=O)N[C@@H](Cc4cnc[nH]4)C(=O)N[C@@H](CO)C(=O)N[C@@H](CC(C)C)C(=O)N[C@H](C(=O)N[C@@H](CCC(=O)O)C(=O)N[C@@H](CCC(=O)O)C(=O)N[C@@H](CO)C(=O)N[C@@H](CCC(N)=O)C(=O)N[C@@H](CC(N)=O)C(=O)N[C@@H](CCC(N)=O)C(=O)N[C@@H](CCC(N)=O)C(=O)N[C@@H](CCC(=O)O)C(=O)N[C@@H](CCCCN)C(=O)N[C@@H](CC(N)=O)C(=O)N[C@@H](CCC(=O)O)C(=O)N[C@@H](CCC(N)=O)C(=O)N[C@@H](CCC(=O)O)C(=O)N[C@@H](CC(C)C)C(=O)N[C@@H](CC(C)C)C(N)=O)[C@@H](C)CC)[C@@H](C)CC)[C@@H](C)O)nn3)CC[C@]3(C)[C@H](CC[C@@H]4[C@@]5(C)CC[C@H](OC(C)=O)C(C)(C)[C@@H]5CC[C@]43C)[C@@H]12 ({X5-βAla}-NNYTSLIHSLIEESQNQQEKNEQELL-NH2),EC50,[1],501 nM
same,CC50 at 96 h,[2],> 25000 nM
same,EC50,[3],99 nM
same,selectivity ratio,[4],> 52
C=CCOC(=O)[C@]12CC[C@@H](C)[C@H](C)[C@H]1C1=CC[C@@H]3[C@@]4(C)CC[C@H](OC(=O)CCc5cn(CC(=O)NCCCC[C@H](NC(=O)CCNC(=O)[C@H](CC(C)C)NC(=O)[C@H](CC(C)C)NC(=O)[C@H](CCC(=O)O)NC(=O)[C@H](CCC(N)=O)NC(=O)[C@H](CCC(=O)O)NC(=O)[C@H](CC(N)=O)NC(=O)[C@H](CCCCN)NC(=O)[C@H](CCC(=O)O)NC(=O)[C@H](CCC(N)=O)NC(=O)[C@H](CCC(N)=O)NC(=O)[C@H](CC(N)=O)NC(=O)[C@H](CCC(N)=O)NC(=O)[C@H](CO)NC(=O)[C@H](CCC(=O)O)NC(=O)[C@H](CCC(=O)O)NC(=O)[C@@H](NC(=O)[C@H](CC(C)C)NC(=O)[C@H](CO)NC(=O)[C@H](Cc6cnc[nH]6)NC(=O)[C@@H](NC(=O)[C@H](CC(C)C)NC(=O)[C@H](CO)NC(=O)[C@@H](NC(=O)[C@H](Cc6ccc(O)cc6)NC(=O)[C@H](CC(N)=O)NC(=O)[C@H](CC(N)=O)NC(C)=O)[C@@H](C)O)[C@@H](C)CC)[C@@H](C)CC)C(N)=O)nn5)C(C)(C)[C@@H]4CC[C@@]3(C)[C@]1(C)CC2 (Ac-NNYTSLIHSLIEESQNQQEKNEQELL[βAla]K(X9)-NH2),EC50,[1],2.18 nM
same,CC50 at 96 h,[2],7920 nM
same,EC50,[3],2.51 nM
same,selectivity ratio,[4],3630
C=CCOC(=O)[C@]12CC[C@@H](C(=C)C)[C@@H]1[C@H]1CC[C@@H]3[C@@]4(C)CC[C@H](OC(=O)CCc5cn(CC(=O)NCCC(=O)N[C@@H](CC(N)=O)C(=O)N[C@@H](CC(N)=O)C(=O)N[C@@H](Cc6ccc(O)cc6)C(=O)N[C@H](C(=O)N[C@@H](CO)C(=O)N[C@@H](CC(C)C)C(=O)N[C@H](C(=O)N[C@@H](Cc6cnc[nH]6)C(=O)N[C@@H](CO)C(=O)N[C@@H](CC(C)C)C(=O)N[C@H](C(=O)N[C@@H](CCC(=O)O)C(=O)N[C@@H](CCC(=O)O)C(=O)N[C@@H](CO)C(=O)N[C@@H](CCC(N)=O)C(=O)N[C@@H](CC(N)=O)C(=O)N[C@@H](CCC(N)=O)C(=O)N[C@@H](CCC(N)=O)C(=O)N[C@@H](CCC(=O)O)C(=O)N[C@@H](CCCCN)C(=O)N[C@@H](CC(N)=O)C(=O)N[C@@H](CCC(=O)O)C(=O)N[C@@H](CCC(N)=O)C(=O)N[C@@H](CCC(=O)O)C(=O)N[C@@H](CC(C)C)C(=O)N[C@@H](CC(C)C)C(N)=O)[C@@H](C)CC)[C@@H](C)CC)[C@@H](C)O)nn5)C(C)(C)[C@@H]4CC[C@@]3(C)[C@]1(C)CC2 ({X1-βAla}-NNYTSLIHSLIEESQNQQEKNEQELL-NH2),EC50,[1],242 nM
same,CC50 at 96 h,[2],> 25000 nM
same,EC50,[3],519 nM
same,selectivity ratio,[4],> 103
CC[C@H](C)[C@H](NC(=O)[C@H](CC(C)C)NC(=O)[C@H](CO)NC(=O)[C@H](Cc1cnc[nH]1)NC(=O)[C@@H](NC(=O)[C@H](CC(C)C)NC(=O)[C@H](CO)NC(=O)[C@@H](NC(=O)[C@H](Cc1ccc(O)cc1)NC(=O)[C@H](CC(N)=O)NC(=O)[C@H](CC(N)=O)NC(=O)CCNC(=O)Cn1cc(COC(=O)[C@]23CC[C@@H](C)[C@H](C)[C@H]2C2=CC[C@@H]4[C@@]5(C)CC[C@H](O)C(C)(C)[C@@H]5CC[C@@]4(C)[C@]2(C)CC3)nn1)[C@@H](C)O)[C@@H](C)CC)C(=O)N[C@@H](CCC(=O)O)C(=O)N[C@@H](CCC(=O)O)C(=O)N[C@@H](CO)C(=O)N[C@@H](CCC(N)=O)C(=O)N[C@@H](CC(N)=O)C(=O)N[C@@H](CCC(N)=O)C(=O)N[C@@H](CCC(N)=O)C(=O)N[C@@H](CCC(=O)O)C(=O)N[C@@H](CCCCN)C(=O)N[C@@H](CC(N)=O)C(=O)N[C@@H](CCC(=O)O)C(=O)N[C@@H](CCC(N)=O)C(=O)N[C@@H](CCC(=O)O)C(=O)N[C@@H](CC(C)C)C(=O)N[C@@H](CC(C)C)C(N)=O ({X7-βAla}-NNYTSLIHSLIEESQNQQEKNEQELL-NH2),EC50,[1],565 nM
same,CC50 at 96 h,[2],> 25000 nM
same,EC50,[3],288 nM
same,selectivity ratio,[4],> 44
C=C(C)[C@@H]1CC[C@]2(C(=O)OCc3cn(CC(=O)NCCC(=O)N[C@@H](CC(N)=O)C(=O)N[C@@H](CC(N)=O)C(=O)N[C@@H](Cc4ccc(O)cc4)C(=O)N[C@H](C(=O)N[C@@H](CO)C(=O)N[C@@H](CC(C)C)C(=O)N[C@H](C(=O)N[C@@H](Cc4cnc[nH]4)C(=O)N[C@@H](CO)C(=O)N[C@@H](CC(C)C)C(=O)N[C@H](C(=O)N[C@@H](CCC(=O)O)C(=O)N[C@@H](CCC(=O)O)C(=O)N[C@@H](CO)C(=O)N[C@@H](CCC(N)=O)C(=O)N[C@@H](CC(N)=O)C(=O)N[C@@H](CCC(N)=O)C(=O)N[C@@H](CCC(N)=O)C(=O)N[C@@H](CCC(=O)O)C(=O)N[C@@H](CCCCN)C(=O)N[C@@H](CC(N)=O)C(=O)N[C@@H](CCC(=O)O)C(=O)N[C@@H](CCC(N)=O)C(=O)N[C@@H](CCC(=O)O)C(=O)N[C@@H](CC(C)C)C(=O)N[C@@H](CC(C)C)C(N)=O)[C@@H](C)CC)[C@@H](C)CC)[C@@H](C)O)nn3)CC[C@]3(C)[C@H](CC[C@@H]4[C@@]5(C)CC[C@H](O)C(C)(C)[C@@H]5CC[C@]43C)[C@@H]12 ({X4-βAla}-NNYTSLIHSLIEESQNQQEKNEQELL-NH2),EC50,[1],475 nM
same,CC50 at 96 h,[2],> 25000 nM
same,EC50,[3],456 nM
same,selectivity ratio,[4],> 52
C=C(C)[C@@H]1CC[C@]2(C(=O)OCc3cn(CC(=O)NCCCC[C@H](NC(=O)CCNC(=O)[C@H](CC(C)C)NC(=O)[C@H](CC(C)C)NC(=O)[C@H](CCC(=O)O)NC(=O)[C@H](CCC(N)=O)NC(=O)[C@H](CCC(=O)O)NC(=O)[C@H](CC(N)=O)NC(=O)[C@H](CCCCN)NC(=O)[C@H](CCC(=O)O)NC(=O)[C@H](CCC(N)=O)NC(=O)[C@H](CCC(N)=O)NC(=O)[C@H](CC(N)=O)NC(=O)[C@H](CCC(N)=O)NC(=O)[C@H](CO)NC(=O)[C@H](CCC(=O)O)NC(=O)[C@H](CCC(=O)O)NC(=O)[C@@H](NC(=O)[C@H](CC(C)C)NC(=O)[C@H](CO)NC(=O)[C@H](Cc4cnc[nH]4)NC(=O)[C@@H](NC(=O)[C@H](CC(C)C)NC(=O)[C@H](CO)NC(=O)[C@@H](NC(=O)[C@H](Cc4ccc(O)cc4)NC(=O)[C@H](CC(N)=O)NC(=O)[C@H](CC(N)=O)NC(C)=O)[C@@H](C)O)[C@@H](C)CC)[C@@H](C)CC)C(N)=O)nn3)CC[C@]3(C)[C@H](CC[C@@H]4[C@@]5(C)CC[C@H](O)C(C)(C)[C@@H]5CC[C@]43C)[C@@H]12 (Ac-NNYTSLIHSLIEESQNQQEKNEQELL[βAla]K(X4)-NH2),EC50,[1],154 nM
same,CC50 at 96 h,[2],> 25000 nM
same,EC50,[3],135 nM
same,selectivity ratio,[4],> 50

# Reference: ChEMBL document CHEMBL3351900, “Conjugation of a nonspecific antiviral sapogenin with a specific HIV fusion inhibitor: a promising strategy for discovering new antiviral therapeutics” (J Med Chem, 2014)
